Laboratory results reported in ChEMBL document CHEMBL3352014, “Effect of acyclic monoterpene alcohols and their derivatives on TRP channels” (Bioorg Med Chem Lett, 2014).

Columns and labels:
Type in all cases: cell-based
[1] = biological target: T1, Transient receptor potential cation channel subfamily V member 1 (Homo sapiens, UniProt Q8NER1); test: Antagonist activity against human TRPV1 expressed in HEK293 cells assessed as inhibition of capsaicin-induced increase in intracellular Ca2+ concentration by Fluo-4-AM dye based spectrofluorimetry
[2] = biological target: T2, Transient receptor potential cation channel subfamily A member 1 (Rattus norvegicus, UniProt Q6RI86); test: Antagonist activity against rat TRPA1 expressed in HEK293 cells assessed as inhibition of AITC-induced increase in intracellular Ca2+ concentration by Fluo-4-AM dye based spectrofluorimetry
[3] = biological target: T2, Transient receptor potential cation channel subfamily A member 1; test: Agonist activity at rat TRPA1 expressed in HEK293 cells assessed as increase in intracellular Ca2+ concentration by Fluo-4-AM dye based spectrofluorimetry
[4] = biological target: Transient receptor potential cation channel subfamily M member 8 (Rattus norvegicus, UniProt Q8R455); test: Antagonist activity against rat TRPM8 expressed in HEK293 cells assessed as inhibition of icilin-induced increase in intracellular Ca2+ concentration by Fluo-4-AM dye based spectrofluorimetry
[5] = biological target: Transient receptor potential cation channel subfamily M member 8 (Rattus norvegicus) (UniProt Q8R455); test: Agonist activity at rat TRPM8 expressed in HEK293 cells assessed as increase in intracellular Ca2+ concentration by Fluo-4-AM dye based spectrofluorimetry relative to ionomycin
In short: (§1)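 Same stably transfected HEK293 Fluo-4 calcium assay: human TRPV1, rat TRPM8. Tyrode's buffer pH 7.4, 25 °C, ex 488/em 516 nm. Efficacy is the compound-evoked [Ca2+]i rise normalized to the maximal Ca2+ influx from 4 µM ionomycin. Means of at least 3 determinations.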

[6] = biological target: T1, Transient receptor potential cation channel subfamily V member 1; test: Agonist activity at human TRPV1 expressed in HEK293 cells assessed as increase in intracellular Ca2+ concentration by Fluo-4-AM dye based spectrofluorimetry relative to ionomycin; in short: as §1
[7] = biological target: T1, Transient receptor potential cation channel subfamily V member 1; test: Agonist activity at human TRPV1 expressed in HEK293 cells assessed as increase in intracellular Ca2+ concentration by Fluo-4-AM dye based spectrofluorimetry
In short: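 HEK293 stably expressing human TRPV1 or rat TRPM8, grown in EMEM with non-essential amino acids, 10% FBS, 2 mM glutamine, 37 °C, 5% CO2. Fluo-4-AM loaded 1 h at room temperature; cells in Tyrode's buffer pH 7.4, about 100,000 per stirred cuvette. Fluorescence (ex 488/em 516 nm) read at 25 °C before and after various compound concentrations. EC50 from sigmoidal variable-slope fit; at least 3 determinations.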

Sequence of Transient receptor potential cation channel subfamily M member 8 (Q8R455 whole entry): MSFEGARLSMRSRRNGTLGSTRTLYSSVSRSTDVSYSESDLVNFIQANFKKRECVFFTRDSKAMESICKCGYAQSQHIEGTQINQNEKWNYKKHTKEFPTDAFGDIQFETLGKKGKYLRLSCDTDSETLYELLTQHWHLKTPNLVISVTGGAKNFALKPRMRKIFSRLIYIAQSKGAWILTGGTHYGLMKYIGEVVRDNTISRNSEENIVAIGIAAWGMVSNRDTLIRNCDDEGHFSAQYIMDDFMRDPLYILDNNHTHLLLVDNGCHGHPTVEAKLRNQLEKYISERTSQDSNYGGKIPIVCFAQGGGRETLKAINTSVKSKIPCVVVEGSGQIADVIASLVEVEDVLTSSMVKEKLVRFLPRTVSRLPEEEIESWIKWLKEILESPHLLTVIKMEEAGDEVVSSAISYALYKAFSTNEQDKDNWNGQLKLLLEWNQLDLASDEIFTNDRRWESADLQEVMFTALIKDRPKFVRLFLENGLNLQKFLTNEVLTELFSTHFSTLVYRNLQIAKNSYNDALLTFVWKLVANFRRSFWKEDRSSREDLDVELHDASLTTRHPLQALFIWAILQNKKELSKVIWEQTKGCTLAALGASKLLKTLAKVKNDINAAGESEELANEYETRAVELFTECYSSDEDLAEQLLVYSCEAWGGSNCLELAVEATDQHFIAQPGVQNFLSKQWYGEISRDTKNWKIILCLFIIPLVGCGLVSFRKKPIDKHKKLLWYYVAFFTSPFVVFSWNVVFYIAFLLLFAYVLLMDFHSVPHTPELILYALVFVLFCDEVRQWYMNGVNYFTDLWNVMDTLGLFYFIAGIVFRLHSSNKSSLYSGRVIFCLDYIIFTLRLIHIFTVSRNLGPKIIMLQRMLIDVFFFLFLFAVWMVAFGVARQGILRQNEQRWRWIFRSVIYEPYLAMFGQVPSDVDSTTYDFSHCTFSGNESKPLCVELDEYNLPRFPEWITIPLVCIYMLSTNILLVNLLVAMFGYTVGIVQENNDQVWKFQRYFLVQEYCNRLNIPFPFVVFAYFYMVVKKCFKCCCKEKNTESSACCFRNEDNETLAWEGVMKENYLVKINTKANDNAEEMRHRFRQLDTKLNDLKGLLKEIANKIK
Sequence of Transient receptor potential cation channel subfamily M member 8 (Rattus norvegicus) (Q8R455 whole entry, looked up): as the sequence (Q8R455 whole entry) above
T1 sequence (Q8NER1 whole entry): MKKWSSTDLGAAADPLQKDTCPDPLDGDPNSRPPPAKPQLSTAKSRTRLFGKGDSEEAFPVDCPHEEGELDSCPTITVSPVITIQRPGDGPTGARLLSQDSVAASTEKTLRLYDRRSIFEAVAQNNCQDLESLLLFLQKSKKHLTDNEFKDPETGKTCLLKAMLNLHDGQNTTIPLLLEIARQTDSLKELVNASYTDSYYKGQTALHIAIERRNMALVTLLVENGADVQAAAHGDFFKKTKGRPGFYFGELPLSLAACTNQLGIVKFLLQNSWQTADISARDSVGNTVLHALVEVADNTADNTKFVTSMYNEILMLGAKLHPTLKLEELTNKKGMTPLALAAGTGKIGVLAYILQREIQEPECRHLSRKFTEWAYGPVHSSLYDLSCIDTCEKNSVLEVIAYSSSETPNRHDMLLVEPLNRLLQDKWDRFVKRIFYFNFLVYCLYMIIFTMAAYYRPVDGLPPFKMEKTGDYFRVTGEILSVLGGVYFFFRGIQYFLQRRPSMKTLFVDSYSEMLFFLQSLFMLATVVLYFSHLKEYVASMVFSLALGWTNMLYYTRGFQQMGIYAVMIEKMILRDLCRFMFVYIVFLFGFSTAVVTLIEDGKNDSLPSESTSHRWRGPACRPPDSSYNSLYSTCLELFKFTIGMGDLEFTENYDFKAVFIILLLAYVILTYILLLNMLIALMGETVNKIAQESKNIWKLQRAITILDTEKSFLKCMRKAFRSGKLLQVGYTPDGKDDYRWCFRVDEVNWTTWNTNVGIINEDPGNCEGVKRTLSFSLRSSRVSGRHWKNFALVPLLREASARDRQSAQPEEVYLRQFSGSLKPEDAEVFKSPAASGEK
T2 sequence (Q6RI86 whole entry): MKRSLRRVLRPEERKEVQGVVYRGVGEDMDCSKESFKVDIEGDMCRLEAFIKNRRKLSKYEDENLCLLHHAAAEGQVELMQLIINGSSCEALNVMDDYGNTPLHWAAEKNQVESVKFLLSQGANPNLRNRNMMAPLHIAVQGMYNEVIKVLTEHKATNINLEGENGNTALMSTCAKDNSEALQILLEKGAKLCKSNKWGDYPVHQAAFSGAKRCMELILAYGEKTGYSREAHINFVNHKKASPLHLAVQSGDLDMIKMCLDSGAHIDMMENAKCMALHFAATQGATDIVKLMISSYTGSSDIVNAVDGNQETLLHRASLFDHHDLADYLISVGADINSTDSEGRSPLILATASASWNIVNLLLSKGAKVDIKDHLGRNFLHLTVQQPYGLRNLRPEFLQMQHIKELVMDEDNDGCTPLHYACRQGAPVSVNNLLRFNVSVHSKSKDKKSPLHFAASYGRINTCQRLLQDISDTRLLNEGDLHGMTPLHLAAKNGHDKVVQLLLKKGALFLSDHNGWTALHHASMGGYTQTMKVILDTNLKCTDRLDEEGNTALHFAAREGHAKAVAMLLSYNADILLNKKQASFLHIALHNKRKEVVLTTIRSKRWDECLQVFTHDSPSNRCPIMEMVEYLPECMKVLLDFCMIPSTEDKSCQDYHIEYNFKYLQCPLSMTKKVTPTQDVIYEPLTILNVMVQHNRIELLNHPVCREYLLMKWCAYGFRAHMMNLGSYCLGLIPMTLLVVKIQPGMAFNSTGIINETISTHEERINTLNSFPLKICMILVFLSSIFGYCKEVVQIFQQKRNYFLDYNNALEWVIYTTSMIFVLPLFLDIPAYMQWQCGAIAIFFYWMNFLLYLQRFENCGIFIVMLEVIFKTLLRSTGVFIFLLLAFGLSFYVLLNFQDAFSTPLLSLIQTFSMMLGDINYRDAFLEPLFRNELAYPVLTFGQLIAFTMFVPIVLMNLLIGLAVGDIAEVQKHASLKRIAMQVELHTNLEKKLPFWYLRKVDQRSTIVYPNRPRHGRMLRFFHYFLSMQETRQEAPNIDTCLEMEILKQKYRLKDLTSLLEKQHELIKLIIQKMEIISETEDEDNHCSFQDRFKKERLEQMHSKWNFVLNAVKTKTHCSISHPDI

Which IC50 [1] does the source give for `COc1ccc(CC(=O)OC/C=C(/C)CCC=C(C)C)cc1` here?
Its IC50 is greater than 100000 nM.

What about the IC50 [2] of the same molecule?
The IC50 was 260 nM.

And the EC50 [3]?
The EC50 was 140 nM.

And the IC50 [4]?
Its IC50 is 9700 nM.

And the Efficacy [5]?
Its Efficacy is less than 10%.

What about the Efficacy [6] of the same molecule?
Its Efficacy is less than 10%.

For `CC(C)=CCCC(C)CCOC(=O)CCc1ccccc1` (configuration not stated), which IC50 [1] is on record?
Its IC50 is greater than 100000 nM.

What about the IC50 [2] of the same molecule?
Its IC50 is 340 nM.

What about the EC50 [3] of the same molecule?
Its EC50 is 160 nM.

What about the IC50 [4] of the same molecule?
The IC50 was greater than 100000 nM.

And the Efficacy [5]?
The Efficacy was less than 10%.

And the Efficacy [6]?
Its Efficacy is less than 10%.

With `CC(C)=CCC/C(C)=C\CNC(=O)Cc1ccc(Cl)cc1` as the molecule, how does the IC50 [1] read?
The IC50 was 530 nM.

What about the IC50 [2] of the same molecule?
Its IC50 is 940 nM.

What about the EC50 [7] of the same molecule?
The EC50 was 430 nM.

What about the EC50 [3] of the same molecule?
The EC50 was 1000 nM.

And the IC50 [4]?
Its IC50 is 2200 nM.

And the Efficacy [5]?
Its Efficacy is less than 10%.

What about the Efficacy [6] of the same molecule?
Its Efficacy is 57.9%.

Which results are given for `CC(C)=CCCC(C)CCOC(=O)Cc1ccc(C)cc1` (configuration not stated)?
IC50 [1]: > 100000 nM; IC50 [4]: 2400 nM; Efficacy [5]: < 10%; Efficacy [6]: < 10%

With `CC(C)=CCC/C(C)=C\COC(=O)CCc1ccccc1` as the molecule, how does the IC50 [1] read?
Its IC50 is greater than 100000 nM.

And the IC50 [2]?
Its IC50 is 110 nM.

And the EC50 [3]?
Its EC50 is 110 nM.

What about the IC50 [4] of the same molecule?
Its IC50 is 290 nM.

What about the Efficacy [5] of the same molecule?
The Efficacy was less than 10%.

What about the Efficacy [6] of the same molecule?
The Efficacy was less than 10%.

What does the source list for `CC(=O)OC/C=C(/C)CCC=C(C)C` [NERYL ACETATE]?
IC50 [1]: > 100000 nM; IC50 [2]: 20700 nM; EC50 [3]: 13300 nM; IC50 [4]: > 100000 nM; Efficacy [5]: < 10%; Efficacy [6]: < 10%

Which IC50 [1] does the source give for `CC(C)=CCC/C(C)=C\CNC(=O)Oc1ccc(C(C)(C)C)cc1` here?
The IC50 was greater than 100000 nM.

And the IC50 [2]?
The IC50 was 29 nM.

What about the EC50 [7] of the same molecule?
Its EC50 is 6500 nM.

What about the EC50 [3] of the same molecule?
Its EC50 is 18 nM.

And the IC50 [4]?
Its IC50 is greater than 100000 nM.

What about the Efficacy [5] of the same molecule?
Its Efficacy is less than 10%.

And the Efficacy [6]?
Its Efficacy is 15.8%.

Which results are given for `CC(C)=CCC/C(C)=C\CNC(=O)NC1CCCCC1`?
IC50 [1]: 15700 nM; IC50 [2]: 4400 nM; EC50 [7]: 8900 nM; EC50 [3]: 2650 nM; IC50 [4]: 30000 nM; Efficacy [5]: < 10%; Efficacy [6]: 50.1%

For `CC(C)=CCCC(C)CCO` (racemic) [CITRONELLOL], which IC50 [1] is on record?
Its IC50 is greater than 100000 nM.

And the IC50 [2]?
The IC50 was greater than 100000 nM.

What about the EC50 [3] of the same molecule?
Its EC50 is greater than 100000 nM.

And the IC50 [4]?
Its IC50 is greater than 100000 nM.

And the Efficacy [5]?
The Efficacy was less than 10%.

What about the Efficacy [6] of the same molecule?
The Efficacy was less than 10%.

Which results are given for `CC(C)=CCC/C(C)=C/COC(=O)c1cccc(C)c1`?
IC50 [1]: > 100000 nM; IC50 [2]: 1400 nM; EC50 [3]: 2400 nM; IC50 [4]: > 100000 nM; Efficacy [5]: < 10%; Efficacy [6]: < 10%

For `CC(C)=CCC/C(C)=C/COC(=O)c1cc(C(F)(F)F)cc(C(F)(F)F)c1`, which IC50 [1] is on record?
The IC50 was greater than 100000 nM.

And the IC50 [2]?
The IC50 was greater than 100000 nM.

What about the EC50 [3] of the same molecule?
Its EC50 is 11900 nM.

What about the IC50 [4] of the same molecule?
Its IC50 is greater than 100000 nM.

What about the Efficacy [5] of the same molecule?
The Efficacy was less than 10%.

What about the Efficacy [6] of the same molecule?
The Efficacy was less than 10%.

With `CC(C)=CCC/C(C)=C/COC(=O)c1ccc(C)cc1` as the molecule, how does the IC50 [1] read?
The IC50 was greater than 100000 nM.

And the IC50 [2]?
Its IC50 is 1000 nM.

What about the EC50 [7] of the same molecule?
Its EC50 is 6000 nM.

And the EC50 [3]?
Its EC50 is 330 nM.

What about the IC50 [4] of the same molecule?
The IC50 was greater than 100000 nM.

What about the Efficacy [5] of the same molecule?
The Efficacy was less than 10%.

What about the Efficacy [6] of the same molecule?
Its Efficacy is 17.6%.

What does the source list for `CC(C)=CCCC(C)CCOC(=O)c1ccc(C)cc1` (configuration not stated)?
IC50 [1]: > 100000 nM; IC50 [2]: 870 nM; EC50 [3]: 280 nM; IC50 [4]: > 100000 nM; Efficacy [5]: < 10%; Efficacy [6]: < 10%

For `CC(C)=CCC/C(C)=C\COC(=O)Cc1ccc(C)cc1`, which IC50 [1] is on record?
The IC50 was greater than 100000 nM.

And the IC50 [4]?
Its IC50 is 280 nM.

What about the Efficacy [5] of the same molecule?
The Efficacy was less than 10%.

And the Efficacy [6]?
The Efficacy was less than 10%.

`CC(C)=CCC/C(C)=C/CNC(=O)Nc1cccc(Cl)c1` was tested. Which IC50 [1] did it give?
The IC50 was 710 nM.

What about the IC50 [2] of the same molecule?
The IC50 was 480 nM.

What about the EC50 [7] of the same molecule?
Its EC50 is 2500 nM.

What about the EC50 [3] of the same molecule?
Its EC50 is 610 nM.

And the IC50 [4]?
The IC50 was greater than 100000 nM.

And the Efficacy [5]?
Its Efficacy is less than 10%.

And the Efficacy [6]?
Its Efficacy is 21.2%.

For `CC(C)=CCC/C(C)=C/COC(=O)c1ccc(C#N)cc1`, which IC50 [1] is on record?
Its IC50 is greater than 100000 nM.

And the IC50 [2]?
Its IC50 is 730 nM.

And the EC50 [3]?
Its EC50 is 480 nM.

And the IC50 [4]?
The IC50 was greater than 100000 nM.

What about the Efficacy [5] of the same molecule?
Its Efficacy is less than 10%.

What about the Efficacy [6] of the same molecule?
The Efficacy was less than 10%.

For `CC(C)=CCC/C(C)=C\COC(=O)c1ccc(C)cc1`, which IC50 [1] is on record?
The IC50 was greater than 100000 nM.

What about the IC50 [2] of the same molecule?
Its IC50 is 110 nM.

What about the EC50 [3] of the same molecule?
The EC50 was 93 nM.

What about the IC50 [4] of the same molecule?
The IC50 was 1200 nM.

What about the Efficacy [5] of the same molecule?
The Efficacy was less than 10%.

And the Efficacy [6]?
The Efficacy was less than 10%.

With `CC(C)=CCC/C(C)=C/COC(=O)CCc1ccccc1` as the molecule, how does the IC50 [1] read?
Its IC50 is greater than 100000 nM.

And the IC50 [2]?
Its IC50 is 170 nM.

And the EC50 [7]?
Its EC50 is 4000 nM.

And the EC50 [3]?
The EC50 was 390 nM.

What about the IC50 [4] of the same molecule?
Its IC50 is greater than 100000 nM.

What about the Efficacy [5] of the same molecule?
The Efficacy was less than 10%.

What about the Efficacy [6] of the same molecule?
Its Efficacy is 27.7%.

For `CC(C)=CCC/C(C)=C\COC(=O)Nc1ccc(C(C)(C)C)cc1`, which IC50 [1] is on record?
Its IC50 is 74600 nM.

What about the IC50 [2] of the same molecule?
Its IC50 is 290 nM.

What about the EC50 [7] of the same molecule?
The EC50 was 7800 nM.

What about the EC50 [3] of the same molecule?
Its EC50 is 41 nM.

What about the IC50 [4] of the same molecule?
The IC50 was greater than 100000 nM.

What about the Efficacy [5] of the same molecule?
Its Efficacy is less than 10%.

What about the Efficacy [6] of the same molecule?
The Efficacy was 24%.
